Assay results as given in ChEMBL document CHEMBL1155063 (Bioorg Med Chem, 2008).
The source made the active and inactive calls. No cut-off for these calls is given here.

Assays:
TK-10 = assay: Cytotoxicity against human TK10 cells at 10 uM after 48 hrs by MTT assay; type: functional; details: TK-10, 48 h, values are per cent of control
In short: (§1)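 Single-dose screen in the NCI 60-cell-line panel, run according to the Developmental Therapeutics Program protocol (one-dose mean graph). The result is the growth percentage of treated cells relative to untreated control cells.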

U-251 = assay: Cytotoxicity against human U251 cells at 10 uM after 48 hrs by MTT assay; type: functional; details: U-251, 48 h, values are per cent of control; in short: as §1
UACC-257 = assay: Cytotoxicity against human UACC257 cells at 10 uM after 48 hrs by MTT assay; type: functional; details: UACC-257, 48 h, values are per cent of control; in short: as §1
DU-145 = assay: Cytotoxicity against human DU145 cells at 10 uM after 48 hrs by MTT assay; type: functional; details: DU-145, 48 h, values are per cent of control
In short: (§2)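 Single-dose screen on the NCI 60-cell-line panel, run to the Developmental Therapeutics Program protocol (one-dose mean graph). Each value is the growth percentage of treated cells against untreated control cells.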

PC-3 = assay: Cytotoxicity against human PC3 cells at 10 uM after 48 hrs by MTT assay; type: functional; details: PC-3, 48 h, values are per cent of control; in short: as §2
SF-295 = assay: Cytotoxicity against human SF295 cells at 10 uM after 48 hrs by MTT assay; type: functional; details: SF-295, 48 h, values are per cent of control; in short: as §2
SF-539 = assay: Cytotoxicity against human SF539 cells at 10 uM after 48 hrs by MTT assay; type: functional; details: SF-539, 48 h, values are per cent of control; in short: as §2
SNB-75 = assay: Cytotoxicity against human SNB75 cells at 10 uM after 48 hrs by MTT assay; type: functional; details: SNB-75, 48 h, values are per cent of control; in short: as §1
[1] = target: T1, Telomerase reverse transcriptase (Homo sapiens, UniProt O14746); assay: Inhibition of telomerase in human H1299 cells at 1 to 20 uM by TRAP assay; type: cell-based
T1 sequence (O14746 whole entry): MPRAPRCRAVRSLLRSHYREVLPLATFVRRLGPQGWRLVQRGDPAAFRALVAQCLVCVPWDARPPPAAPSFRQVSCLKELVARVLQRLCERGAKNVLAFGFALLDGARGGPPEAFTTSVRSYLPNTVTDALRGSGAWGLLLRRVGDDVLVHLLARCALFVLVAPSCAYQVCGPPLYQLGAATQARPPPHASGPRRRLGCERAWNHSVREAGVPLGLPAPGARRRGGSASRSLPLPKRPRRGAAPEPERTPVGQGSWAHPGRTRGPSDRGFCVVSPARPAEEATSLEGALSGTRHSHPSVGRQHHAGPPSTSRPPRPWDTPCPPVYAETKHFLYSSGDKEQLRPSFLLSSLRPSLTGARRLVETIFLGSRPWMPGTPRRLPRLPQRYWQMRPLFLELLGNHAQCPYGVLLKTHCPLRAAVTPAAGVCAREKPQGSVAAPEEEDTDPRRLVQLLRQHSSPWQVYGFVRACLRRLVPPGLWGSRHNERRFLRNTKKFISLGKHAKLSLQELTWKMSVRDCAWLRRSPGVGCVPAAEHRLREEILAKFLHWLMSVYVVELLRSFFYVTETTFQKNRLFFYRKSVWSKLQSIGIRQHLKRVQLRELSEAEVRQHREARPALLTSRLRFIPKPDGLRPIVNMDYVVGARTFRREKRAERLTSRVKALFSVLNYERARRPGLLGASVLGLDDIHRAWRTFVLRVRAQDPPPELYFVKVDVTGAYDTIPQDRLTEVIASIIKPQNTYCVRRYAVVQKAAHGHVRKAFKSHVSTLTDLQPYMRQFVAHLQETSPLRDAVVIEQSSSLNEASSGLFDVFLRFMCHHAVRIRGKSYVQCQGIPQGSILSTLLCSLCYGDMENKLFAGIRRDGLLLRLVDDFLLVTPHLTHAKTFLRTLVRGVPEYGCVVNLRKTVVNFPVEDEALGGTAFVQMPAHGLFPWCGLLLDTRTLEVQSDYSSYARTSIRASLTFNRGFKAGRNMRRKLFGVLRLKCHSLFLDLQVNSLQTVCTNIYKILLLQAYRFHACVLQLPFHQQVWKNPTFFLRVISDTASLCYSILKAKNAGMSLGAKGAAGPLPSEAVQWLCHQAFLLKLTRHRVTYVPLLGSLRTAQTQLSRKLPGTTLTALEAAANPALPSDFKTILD
In short: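 Modified TRAP assay using 2 µg total lysate from H1299 lung cancer cells as the telomerase source. Compounds were tested at 1, 5, 10 and 20 µM. Products were resolved on 10% polyacrylamide gels and stained with SYBR Green. A Taq-polymerase internal control was included, along with positive and negative controls.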

[2] = Cytotoxicity against human TERT immortalized BJ1 cells at 100 uM after 48 hrs by MTT assay relative to control; type: cell-based, BJ
In short: (§3)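 hTERT-immortalized BJ1 fibroblasts were grown in DMEM with 10% FCS, 1 mM pyruvate and 4 mM […]. Cells (about 2 × 10^3 per well) were seeded and held 24 h at 37 °C. Compounds were freshly dissolved in DMSO, diluted into medium and left on the cells 48 h. MTT was added for 4 h, then SDS/DMF lysis buffer for 16 h. Absorbance was read at 550 nm and expressed relative to untreated cells (100%).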

[3] = Cytotoxicity against human TERT immortalized BJ1 cells at 10 uM after 48 hrs by MTT assay relative to control; type: cell-based, BJ; in short: as §3
[4] = Cytotoxicity against human CAK1-1 cells at 10 uM after 48 hrs by MTT assay; type: functional; details: CAK1-1, 48 h; in short: as §2
SN12C = assay: Cytotoxicity against human SN12C cells at 10 uM after 48 hrs by MTT assay; type: functional; in short: as §2
EKVX = assay: Cytotoxicity against human EKVX cells at 10 uM after 48 hrs by MTT assay; type: functional; in short: as §2
HOP-62 = assay: Cytotoxicity against human HOP62 cells at 10 uM after 48 hrs by MTT assay; type: functional; details: HOP-62, 48 h; in short: as §2
HOP-92 = assay: Cytotoxicity against human HOP92 cells at 10 uM after 48 hrs by MTT assay; type: functional; details: HOP-92, 48 h; in short: as §2
NCI-H23 = assay: Cytotoxicity against human NCI-H23 cells at 10 uM after 48 hrs by MTT assay; type: functional; details: NCI-H23, 48 h; in short: as §2
NCI-H322M = assay: Cytotoxicity against human NCI-H322M cells at 10 uM after 48 hrs by MTT assay; type: functional; in short: as §2
COLO 205 = assay: Cytotoxicity against human COLO205 cells at 10 uM after 48 hrs by MTT assay; type: functional; details: COLO 205, 48 h, values are per cent of control; in short: as §2
MCF7 = assay: Cytotoxicity against human MCF7 cells at 10 uM after 48 hrs by MTT assay; type: functional; details: MCF7, 48 h, values are per cent of control; in short: as §2
OVCAR-3 = assay: Cytotoxicity against human OVCAR-3 cells at 10 uM after 48 hrs by MTT assay; type: functional; details: OVCAR-3, 48 h; in short: as §2
OVCAR-8 = assay: Cytotoxicity against human OVCAR8 cells at 10 uM after 48 hrs by MTT assay; type: functional; details: OVCAR-8, 48 h; in short: as §2
CCRF-CEM = assay: Cytotoxicity against human CCRF-CEM cells at 10 uM after 48 hrs by MTT assay; type: functional; in short: as §2
K562 = assay: Cytotoxicity against human K562 cells at 10 uM after 48 hrs by MTT assay; type: functional; details: K562, 48 h; in short: as §2
MOLT-4 = assay: Cytotoxicity against human MOLT4 cells at 10 uM after 48 hrs by MTT assay; type: functional; details: MOLT-4, 48 h; in short: as §2
RPMI-8226 = assay: Cytotoxicity against human RPMI-8226 cells at 10 uM after 48 hrs by MTT assay; type: functional; details: RPMI-8226, 48 h; in short: as §2
SR = assay: Cytotoxicity against human SR cells at 10 uM after 48 hrs by MTT assay; type: functional; in short: as §1
786-0 = assay: Cytotoxicity against human 786-0 cells at 10 uM after 48 hrs by MTT assay; type: functional; details: 786-0, 48 h; in short: as §2
HCT-15 = assay: Growth percent of human HCT15 cells at 10 uM after 48 hrs by MTT assay; details: HCT-15, 48 h
HCT-116 = assay: Growth percent of human HCT116 cells at 10 uM after 48 hrs by MTT assay; details: HCT-116, 48 h
NCI-H460 = assay: Growth percent of human NCI-H460 cells at 10 uM after 48 hrs by MTT assay; details: NCI-H460, 48 h
[5] = Cell viability of human H1299 cells at 1 uM after 48 hrs by MTT assay relative to control; details: NCI-H1299, 48 h
[6] = target: T1, Telomerase reverse transcriptase; assay: Effect on human TERT expressed in BJ1 cells at 10 uM after 24 hrs by SEAP assay relative to control; details: BJ
[7] = target: T1, Telomerase reverse transcriptase; assay: Effect on human TERT expressed in H1299 cells at 10 uM after 24 hrs by SEAP assay relative to control
[8] = target: T1, Telomerase reverse transcriptase; assay: Effect on human TERT expressed in H1299 cells at 100 uM after 24 hrs by SEAP assay relative to control

| Compound | growth, % of control at 10 µM (TK-10) [%] | growth, % of control at 10 µM (U-251) [%] | growth, % of control at 10 µM (UACC-257) [%] | growth, % of control at 10 µM (DU-145) [%] | growth, % of control at 10 µM (PC-3) [%] | growth, % of control at 10 µM (SF-295) [%] | growth, % of control at 10 µM (SF-539) [%] | growth, % of control at 10 µM (SNB-75) [%] | viability at 48 h, 100 µM [2] [%] | viability at 48 h, 10 µM [3] [%] | growth percent at 10 µM [4] [%] | growth percent at 10 µM (SN12C) [%] | growth percent at 10 µM (EKVX) [%] | growth percent at 10 µM (HOP-62) [%] | growth percent at 10 µM (HOP-92) [%] | growth percent at 10 µM (NCI-H23) [%] | growth percent at 10 µM (NCI-H322M) [%] | growth, % of control at 10 µM (COLO 205) [%] | growth, % of control at 10 µM (MCF7) [%] | growth percent at 10 µM (OVCAR-3) [%] | further results |
| --- | --- | --- | --- | --- | --- | --- | --- | --- | --- | --- | --- | --- | --- | --- | --- | --- | --- | --- | --- | --- | --- |
| CCN(CC)CCC(=O)Nc1ccc2c(c1)C(=O)c1cc(NC(=O)CCN(CC)CC)ccc1C2=O | 17.2 | 21.6 | -14.5 | 10.2 | 13.6 | -19.9 | 37.1 | 46.6 | 36 | 55 | 3.27 | 8.63 | 60 | 11.7 | 9.7 | 30.3 | 44.8 | -49.7 | 9.34 | 10.4 | Activity [1]: Active; growth percent at 10 µM (OVCAR-8): 4.3%; growth percent at 10 µM (CCRF-CEM): -6.02%; growth percent at 10 µM (K562): 8.1%; growth percent at 10 µM (MOLT-4): 5.42%; growth percent at 10 µM (RPMI-8226): -29%; growth percent at 10 µM (SR): -0.39%; growth percent at 10 µM (786-0): 24.7%; growth percent at 10 µM (HCT-15): 17.4%; growth percent at 10 µM (HCT-116): -32.5%; growth percent at 10 µM (NCI-H460): 9.5%; cell viability at 1 µM [5]: 106%; residual activity [6]: 49%; residual activity [7]: 35%; residual activity [8]: 26% |
| O=C1c2ccc(NC(=O)C3CC3)cc2C(=O)c2cc(NC(=O)C3CC3)ccc21 | 136 | 72.6 | 108 | 98.8 | 107 | 86.6 | 93.2 | 89.2 | 47 | 44 | 88.4 | 82.9 | 94.3 | 91.6 | 86.2 | 95.8 | 106 | 91.9 | 77.4 | 103 | growth percent at 10 µM (OVCAR-8): 94.3%; growth percent at 10 µM (CCRF-CEM): 90.7%; growth percent at 10 µM (K562): 91.6%; growth percent at 10 µM (MOLT-4): 94.3%; growth percent at 10 µM (RPMI-8226): 88.4%; growth percent at 10 µM (SR): 1.69%; growth percent at 10 µM (786-0): 94.9%; growth percent at 10 µM (HCT-15): 86.3%; growth percent at 10 µM (HCT-116): 87.1%; growth percent at 10 µM (NCI-H460): 89%; cell viability at 1 µM [5]: 46%; residual activity [7]: 81%; residual activity [8]: 81% |
| CC(=O)Nc1ccc2c(c1)C(=O)c1cc(NC(C)=O)ccc1C2=O | 118 | 95.1 | 27 | 117 | 103 | 103 | 103 | 107 | 91 | 91 | 105 | 113 | 95.3 | 111 | 101 | 94.2 | 97.5 | 120 | 96.9 | 111 | growth percent at 10 µM (OVCAR-8): 99.8%; growth percent at 10 µM (CCRF-CEM): 99.8%; growth percent at 10 µM (K562): 98.5%; growth percent at 10 µM (MOLT-4): 97%; growth percent at 10 µM (RPMI-8226): 121%; growth percent at 10 µM (SR): 3.61%; growth percent at 10 µM (786-0): 97.7%; growth percent at 10 µM (HCT-15): 93.9%; growth percent at 10 µM (HCT-116): 102%; growth percent at 10 µM (NCI-H460): 109%; cell viability at 1 µM [5]: 117%; residual activity [6]: 117%; residual activity [7]: 87%; residual activity [8]: 74% |
